Assay results from ChEMBL document CHEMBL1140375, “Selective inhibitors of the serine protease plasmin: probing the S3 and S3' subsites using a combinatorial library” (J Med Chem, 2005).
Starred links: 1 amine or outer side, 2 acyl side, 3 side chain; linkers in the order of their positions; H or OH if unused. Non-standard residues stand in square brackets, D forms with d. Residues, ends and D or L forms follow the SMILES beside them. *: point of attachment. Gly(2S-L-tryptophyl) = N[C@H](C(=O)O)C(=O)[C@@H](N)Cc1c[nH]c2ccccc12; X1 = O=C1[C@@H](CCC(=O)[*:2])CCC[C@H]1N[*:1]; Cbz = O=C(OCc1ccccc1)*

Experiments:
Plasminogen = Plasminogen (Homo sapiens, UniProt P00747); experiment: Inhibitory concentration against plasmin
Plasminogen, sequence (P00747 97-580 limits assumed): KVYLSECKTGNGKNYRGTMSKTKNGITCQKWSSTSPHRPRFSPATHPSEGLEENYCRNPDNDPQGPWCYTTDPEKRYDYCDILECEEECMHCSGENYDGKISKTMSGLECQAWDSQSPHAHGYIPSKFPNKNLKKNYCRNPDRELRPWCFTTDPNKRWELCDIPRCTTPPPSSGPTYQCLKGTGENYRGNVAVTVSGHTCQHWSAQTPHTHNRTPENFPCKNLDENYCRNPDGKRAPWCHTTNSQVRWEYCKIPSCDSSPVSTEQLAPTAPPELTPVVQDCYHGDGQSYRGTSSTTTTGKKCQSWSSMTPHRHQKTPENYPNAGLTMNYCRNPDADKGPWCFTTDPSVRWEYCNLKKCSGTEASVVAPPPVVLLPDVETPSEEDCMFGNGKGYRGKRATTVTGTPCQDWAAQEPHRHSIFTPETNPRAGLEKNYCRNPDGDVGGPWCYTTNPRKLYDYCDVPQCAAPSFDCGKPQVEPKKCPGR
Plasminogen, sequence (P00747 581-810 limits assumed): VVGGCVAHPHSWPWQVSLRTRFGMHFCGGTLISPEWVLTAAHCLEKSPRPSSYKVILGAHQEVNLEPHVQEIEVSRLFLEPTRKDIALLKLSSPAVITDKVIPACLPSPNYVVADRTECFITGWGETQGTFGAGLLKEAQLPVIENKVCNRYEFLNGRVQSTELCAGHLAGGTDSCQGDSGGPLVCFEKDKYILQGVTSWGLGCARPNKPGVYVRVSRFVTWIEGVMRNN
Method in brief: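 Plasmin is cleaving D-Val-Leu-Lys-pNA, kept constant at its measured KM (167 μM). Reactions were run at 25 °C in 50 mM sodium phosphate buffer, pH 7.4, containing 10% DMSO final. Initial velocity was read as p-nitroaniline release at 405 nm between 30 and 120 s post-mixing. IC50 was determined from inhibited versus uninhibited rates.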

Plasma kallikrein = Plasma kallikrein (Homo sapiens, UniProt P03952); experiment: Inhibitory concentration against kallikrein
Plasma kallikrein, sequence (P03952 20-390 limits assumed): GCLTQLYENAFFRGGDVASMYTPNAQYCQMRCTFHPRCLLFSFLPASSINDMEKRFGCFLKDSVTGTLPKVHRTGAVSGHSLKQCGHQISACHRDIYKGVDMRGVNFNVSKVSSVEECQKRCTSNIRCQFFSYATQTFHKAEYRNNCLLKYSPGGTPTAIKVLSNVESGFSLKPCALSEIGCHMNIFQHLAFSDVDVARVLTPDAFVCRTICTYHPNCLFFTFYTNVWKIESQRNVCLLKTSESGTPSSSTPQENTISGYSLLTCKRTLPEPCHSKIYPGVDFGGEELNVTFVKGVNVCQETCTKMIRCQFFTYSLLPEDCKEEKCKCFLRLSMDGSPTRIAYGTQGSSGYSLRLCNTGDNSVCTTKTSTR
Plasma kallikrein, sequence (P03952 391-638 limits assumed): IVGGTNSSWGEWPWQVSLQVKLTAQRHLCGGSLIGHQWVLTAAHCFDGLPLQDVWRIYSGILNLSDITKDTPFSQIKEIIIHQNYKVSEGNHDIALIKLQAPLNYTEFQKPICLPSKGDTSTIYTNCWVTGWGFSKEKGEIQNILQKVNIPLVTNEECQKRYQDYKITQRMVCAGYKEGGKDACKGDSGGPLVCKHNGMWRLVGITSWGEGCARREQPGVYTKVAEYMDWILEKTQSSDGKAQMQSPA

Prothrombin = Prothrombin (Homo sapiens, UniProt P00734); experiment: Inhibitory concentration against thrombin
Method in brief: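 Thrombin is tested against chromogenic D-Phe-Pip-Arg-pNA at its KM, measured as 45 μM. Conditions were 50 mM sodium phosphate (pH 7.4), 10% DMSO final, 25 °C. p-Nitroaniline formation was followed at 405 nm from 30 to 120 s after mixing to give initial rates, from which IC50 was obtained.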

Serine protease 1 = Serine protease 1 (Homo sapiens, UniProt P07477); experiment: Inhibitory concentration against trypsin
Serine protease 1, sequence (P07477 whole entry): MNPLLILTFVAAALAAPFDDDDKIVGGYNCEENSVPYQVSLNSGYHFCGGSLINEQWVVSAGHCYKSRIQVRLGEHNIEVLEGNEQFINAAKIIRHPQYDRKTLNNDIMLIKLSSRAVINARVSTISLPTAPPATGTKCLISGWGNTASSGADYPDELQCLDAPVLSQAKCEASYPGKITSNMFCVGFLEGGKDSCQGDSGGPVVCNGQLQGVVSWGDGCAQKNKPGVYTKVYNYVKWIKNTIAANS
Method in brief: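 For trypsin, the substrate was D-Phe-Pip-Arg-pNA at its KM of 122 μM. Assays were run at 25 °C in 50 mM sodium phosphate pH 7.4 with 10% DMSO final. Initial rates came from the 405 nm p-nitroaniline signal over 30–120 s after mixing. IC50 values came from comparing rates with and without inhibitor.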

| SMILES | IC50 (Plasminogen) [µM] | IC50 (Plasma kallikrein) [µM] | IC50 (Prothrombin) [µM] | IC50 (Serine protease 1) [µM] |
| --- | --- | --- | --- | --- |
| CC[C@H](C)[C@H](N)C(=O)[C@H](NC(=O)[C@@H](NC(=O)CC[C@H]1CCC[C@@H](NC(=O)[C@@H](NC(=O)[C@@H](NC(=O)OCc2ccccc2)C(=O)[C@@H](N)Cc2c[nH]c3ccccc23)C(=O)[C@@H](N)Cc2c[nH]c3ccccc23)C1=O)C(=O)[C@@H](N)Cc1c[nH]c2ccccc12)C(=O)OC | 13.5 | – | – | – |
| COC(=O)[C@@H](NC(=O)[C@@H](NC(=O)CC[C@H]1CCC[C@@H](NC(=O)[C@@H](NC(=O)[C@@H](NC(=O)OCc2ccccc2)C(=O)[C@@H](N)Cc2c[nH]c3ccccc23)C(=O)[C@@H](N)Cc2c[nH]c3ccccc23)C1=O)C(=O)[C@@H](N)Cc1c[nH]c2ccccc12)C(=O)[C@@H](N)C(C)C | 14.1 | – | – | – |
| COC(=O)[C@@H](NC(=O)[C@@H](NC(=O)CC[C@H]1CCC[C@@H](NC(=O)[C@@H](NC(=O)[C@@H](NC(=O)OCc2ccccc2)C(=O)[C@@H](N)Cc2c[nH]c3ccccc23)C(=O)[C@@H](N)Cc2c[nH]c3ccccc23)C1=O)C(=O)[C@@H](N)Cc1c[nH]c2ccccc12)C(=O)[C@@H](N)CC(C)C | 3.2 | – | – | – |
| COC(=O)[C@@H](NC(=O)[C@@H](NC(=O)CC[C@H]1CCC[C@@H](NC(=O)[C@@H](NC(=O)[C@@H](NC(=O)OCc2ccccc2)C(=O)[C@@H](N)Cc2c[nH]c3ccccc23)C(=O)[C@@H](N)Cc2c[nH]c3ccccc23)C1=O)C(=O)[C@@H](N)Cc1c[nH]c2ccccc12)C(=O)[C@@H](N)Cc1c[nH]c2ccccc12 (Cbz-[Gly(2S-L-tryptophyl)][Gly(2S-L-tryptophyl)][X1][Gly(2S-L-tryptophyl)][Gly(2S-L-tryptophyl)]-OMe) | 3.6 | – | – | – |

Next, values leading:

| IC50 (Plasminogen) [µM] | IC50 (Plasma kallikrein) [µM] | IC50 (Prothrombin) [µM] | IC50 (Serine protease 1) [µM] | SMILES |
| --- | --- | --- | --- | --- |
| 2.7 | > 400 | > 400 | > 400 | COC(=O)[C@@H](NC(=O)[C@@H](NC(=O)CC[C@H]1CCC[C@@H](NC(=O)[C@@H](NC(=O)[C@@H](NC(=O)OCc2ccccc2)C(=O)[C@@H](N)Cc2c[nH]c3ccccc23)C(=O)[C@@H](N)Cc2c[nH]c3ccccc23)C1=O)C(=O)[C@@H](N)Cc1c[nH]c2ccccc12)C(=O)[C@@H](N)Cc1ccc(O)cc1 |
| 6.6 | – | – | – | COC(=O)[C@@H](NC(=O)[C@@H](NC(=O)CC[C@H]1CCC[C@@H](NC(=O)[C@@H](NC(=O)[C@@H](NC(=O)OCc2ccccc2)C(=O)[C@@H](N)Cc2c[nH]c3ccccc23)C(=O)[C@@H](N)Cc2c[nH]c3ccccc23)C1=O)C(=O)[C@@H](N)Cc1c[nH]c2ccccc12)C(=O)[C@H](C)N |
| 3.3 | – | – | – | COC(=O)[C@@H](NC(=O)[C@@H](NC(=O)CC[C@H]1CCC[C@@H](NC(=O)[C@@H](NC(=O)[C@@H](NC(=O)OCc2ccccc2)C(=O)[C@@H](N)Cc2c[nH]c3ccccc23)C(=O)[C@@H](N)Cc2c[nH]c3ccccc23)C1=O)C(=O)[C@@H](N)Cc1c[nH]c2ccccc12)C(=O)[C@@H](N)Cc1ccccc1 |
